Experimental data reported in PMC3158671 (Carbohydrate Research, 2011).

Assays:
[1] = biological target: T1, human lysosomal β-galactosidase (Homo sapiens, UniProt P16278); assay: Human lysosomal β-galactosidase inhibition; assay type: biochemical
T1 sequence (P16278 29-677): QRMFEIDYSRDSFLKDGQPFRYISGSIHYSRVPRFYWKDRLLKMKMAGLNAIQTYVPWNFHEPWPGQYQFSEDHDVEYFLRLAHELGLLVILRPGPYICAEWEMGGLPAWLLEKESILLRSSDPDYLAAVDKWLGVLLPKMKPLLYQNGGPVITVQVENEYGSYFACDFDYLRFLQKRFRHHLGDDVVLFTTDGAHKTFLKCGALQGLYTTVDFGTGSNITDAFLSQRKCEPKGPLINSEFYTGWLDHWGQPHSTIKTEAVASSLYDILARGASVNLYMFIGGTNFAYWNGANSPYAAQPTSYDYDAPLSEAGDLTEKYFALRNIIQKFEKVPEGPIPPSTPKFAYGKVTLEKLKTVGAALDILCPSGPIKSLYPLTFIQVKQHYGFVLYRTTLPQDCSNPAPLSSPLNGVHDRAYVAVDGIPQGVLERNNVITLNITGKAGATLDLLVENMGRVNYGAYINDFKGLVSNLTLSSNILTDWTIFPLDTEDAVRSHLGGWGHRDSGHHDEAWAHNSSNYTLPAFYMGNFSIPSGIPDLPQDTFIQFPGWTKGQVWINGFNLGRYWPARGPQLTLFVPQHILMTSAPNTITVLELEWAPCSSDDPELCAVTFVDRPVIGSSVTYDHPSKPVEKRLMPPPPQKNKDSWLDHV

[2] = biological target: T2, β-galactosidase p.Arg483Pro mutation (Felis catus, UniProt O19015, R483P); assay: Intracellular β-galactosidase activity in GM1 gangliosidosis feline fibroblasts; assay type: cell-based, cat; settings: 5 days; for maximal increase of intracellular β-galactosidase activity: relative to DMSO treated cells
T2 sequence (O19015 30-669 R483P): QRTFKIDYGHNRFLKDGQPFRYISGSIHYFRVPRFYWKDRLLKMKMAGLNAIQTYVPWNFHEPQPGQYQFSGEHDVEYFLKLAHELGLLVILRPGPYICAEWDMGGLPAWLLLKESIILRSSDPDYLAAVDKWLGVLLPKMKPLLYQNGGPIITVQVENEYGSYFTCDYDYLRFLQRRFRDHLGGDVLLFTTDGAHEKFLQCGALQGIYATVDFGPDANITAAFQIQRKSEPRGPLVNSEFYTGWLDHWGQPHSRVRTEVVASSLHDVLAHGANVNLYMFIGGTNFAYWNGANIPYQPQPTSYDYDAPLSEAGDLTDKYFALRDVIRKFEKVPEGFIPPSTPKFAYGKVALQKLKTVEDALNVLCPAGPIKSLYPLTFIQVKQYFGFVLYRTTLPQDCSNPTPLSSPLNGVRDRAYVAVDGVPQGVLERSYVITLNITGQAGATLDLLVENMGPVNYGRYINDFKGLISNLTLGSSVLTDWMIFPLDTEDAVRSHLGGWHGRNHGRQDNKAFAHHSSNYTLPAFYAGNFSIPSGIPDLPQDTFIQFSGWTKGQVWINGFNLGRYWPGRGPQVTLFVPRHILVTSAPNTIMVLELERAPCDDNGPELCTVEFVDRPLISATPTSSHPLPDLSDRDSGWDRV
Summary of the method: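 GM1 gangliosidosis fibroblasts from an affected cat (β-galactosidase p.Arg483Pro) treated 5 days with escalating doses of test compound dissolved in DMSO. Cells lysed; intracellular β-galactosidase measured with fluorogenic 4-methylumbelliferyl β-D-galactopyranoside, β-N-acetylhexosaminidase also measured with MU substrate. Activity normalized to DMSO-treated cells.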

[3] = biological target: T3, β-glucosidase/β-galactosidase from Agrobacterium sp. (Agrobacterium sp., UniProt P12614); assay: Agrobacterium sp. β-galactosidase/-glucosidase inhibition; assay type: biochemical
T3 sequence (P12614 1-459): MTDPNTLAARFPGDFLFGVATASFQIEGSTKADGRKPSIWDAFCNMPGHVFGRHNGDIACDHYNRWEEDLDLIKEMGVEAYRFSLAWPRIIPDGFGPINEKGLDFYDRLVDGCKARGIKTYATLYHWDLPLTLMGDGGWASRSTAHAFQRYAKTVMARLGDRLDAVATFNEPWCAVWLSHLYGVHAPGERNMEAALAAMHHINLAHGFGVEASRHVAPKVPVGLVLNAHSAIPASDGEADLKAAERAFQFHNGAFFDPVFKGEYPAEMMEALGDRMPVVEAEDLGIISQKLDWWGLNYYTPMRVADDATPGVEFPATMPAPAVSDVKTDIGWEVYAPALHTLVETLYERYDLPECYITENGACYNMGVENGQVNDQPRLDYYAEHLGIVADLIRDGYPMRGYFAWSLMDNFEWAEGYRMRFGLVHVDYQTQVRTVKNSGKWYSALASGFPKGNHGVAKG

[4] = biological target: β-galactosidase from E. coli (Escherichia coli, UniProt P00722); assay: E. coli β-galactosidase inhibition; assay type: biochemical
β-galactosidase from E. coli, sequence (P00722 2-1024 limits assumed): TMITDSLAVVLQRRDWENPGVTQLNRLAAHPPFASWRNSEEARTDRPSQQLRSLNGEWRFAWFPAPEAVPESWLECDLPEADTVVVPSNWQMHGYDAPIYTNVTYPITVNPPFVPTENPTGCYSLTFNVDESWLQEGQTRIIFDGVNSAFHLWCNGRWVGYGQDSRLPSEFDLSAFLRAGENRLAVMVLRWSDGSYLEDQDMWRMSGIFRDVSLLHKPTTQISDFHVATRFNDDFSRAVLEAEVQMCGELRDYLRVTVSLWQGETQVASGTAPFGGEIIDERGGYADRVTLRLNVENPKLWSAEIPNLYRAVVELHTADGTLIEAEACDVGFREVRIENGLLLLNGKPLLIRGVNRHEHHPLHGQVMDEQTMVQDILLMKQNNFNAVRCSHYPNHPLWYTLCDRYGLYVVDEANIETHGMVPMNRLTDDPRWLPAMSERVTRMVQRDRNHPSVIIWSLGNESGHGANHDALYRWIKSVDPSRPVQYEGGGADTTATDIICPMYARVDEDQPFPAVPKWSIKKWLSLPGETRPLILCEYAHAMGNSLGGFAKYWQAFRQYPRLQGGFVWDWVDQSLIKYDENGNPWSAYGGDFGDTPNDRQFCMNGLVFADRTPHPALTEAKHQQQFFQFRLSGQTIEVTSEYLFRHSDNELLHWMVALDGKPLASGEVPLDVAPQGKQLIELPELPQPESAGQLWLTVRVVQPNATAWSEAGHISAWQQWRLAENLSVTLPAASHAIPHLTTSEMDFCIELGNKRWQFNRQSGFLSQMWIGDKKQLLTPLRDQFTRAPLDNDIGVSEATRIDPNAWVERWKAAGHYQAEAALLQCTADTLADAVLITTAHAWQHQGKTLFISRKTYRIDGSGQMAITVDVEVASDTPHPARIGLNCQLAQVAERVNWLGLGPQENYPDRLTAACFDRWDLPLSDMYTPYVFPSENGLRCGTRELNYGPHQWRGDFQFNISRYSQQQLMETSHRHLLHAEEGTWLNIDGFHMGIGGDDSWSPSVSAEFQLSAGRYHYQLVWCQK

[5] = biological target: α-galactosidase from green coffee beans (Coffea arabica, UniProt Q42656); assay: Green coffee bean α-galactosidase inhibition; assay type: biochemical
α-galactosidase from green coffee beans, sequence (Q42656 16-378): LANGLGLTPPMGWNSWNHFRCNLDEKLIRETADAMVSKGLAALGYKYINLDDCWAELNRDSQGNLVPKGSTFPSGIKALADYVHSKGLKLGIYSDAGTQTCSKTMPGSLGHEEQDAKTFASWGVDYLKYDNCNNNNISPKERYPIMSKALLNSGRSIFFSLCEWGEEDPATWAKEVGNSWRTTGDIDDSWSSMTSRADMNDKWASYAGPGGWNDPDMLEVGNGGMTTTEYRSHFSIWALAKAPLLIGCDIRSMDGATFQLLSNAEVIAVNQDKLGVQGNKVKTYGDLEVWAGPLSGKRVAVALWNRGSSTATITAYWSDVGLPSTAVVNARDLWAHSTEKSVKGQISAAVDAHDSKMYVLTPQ

| SMILES | IC50 [1] [nM] | concentration at maximal increase of intracellular β-galactosidase activity [2] [µM] | maximal increase of intracellular β-galactosidase activity [2] [fold] | Ki [3] [nM] | Ki [4] [nM] | Ki [5] [nM] | range of β-galactosidase activity enhancement [2] |
| --- | --- | --- | --- | --- | --- | --- | --- |
| CN(C)c1cccc2c(S(=O)(=O)NCCCCCCN(CCCCCCNS(=O)(=O)c3cccc4c(N(C)C)cccc34)C(=O)CCCCCN3C[C@H](O)[C@@H](O)[C@@H](O)[C@H]3CO)cccc12 [Compound 9, N-Bis(dansylaminohexyl)aminocarbonylpentyl-1,5-dideoxy-1,5-imino-D-galactitol] | 850 | 2.1 | 1.5 | 630 | 290 | 2600 | – |
| CCCCCCCC(=O)N(CCCCCCNS(=O)(=O)c1cccc2c(N(C)C)cccc12)CCCCCCN1C[C@H](O)[C@@H](O)[C@@H](O)[C@H]1CO [Compound 15, N-[(Dansylaminohexyl)-N-octanoylamino]hexyl-1,5-dideoxy-1,5-imino-D-galactitol] | 1800 | – | – | 28 | 47 | 200 | – |
| CN(C)c1cccc2c(S(=O)(=O)NCCCCCCN(CCCCCCNS(=O)(=O)c3cccc4c(N(C)C)cccc34)CCCCCCN3C[C@H](O)[C@@H](O)[C@@H](O)[C@H]3CO)cccc12 [Compound 13, N-Bis(dansylaminohexyl)aminohexyl-1,5-dideoxy-1,5-imino-D-galactitol] | 2700 | 3.0 | 1.8 | 230 | 120 | 530 | – |
| CN(C)c1cccc2c(S(=O)(=O)NCCCCCCNC(=O)CCCCCN3C[C@H](O)[C@@H](O)[C@@H](O)[C@H]3CO)cccc12 [Compound 8, N-(Dansylamino)hexylaminocarbonylpentyl-1,5-dideoxy-1,5-imino-D-galactitol] | 6200 | 258 | 1.7 | 450 | – | – | large range over which it enhanced β-galactosidase activity |
